The text below walks through data of ChEMBL document CHEMBL4732066, “SP1-independent inhibition of FOXM1 by modified thiazolidinediones” (Eur J Med Chem, 2021).

Molecules are shown by their SMILES. The source made the active and inactive calls. No cut-off for these calls is given here.

A short description of test [1]: Downregulation of FOXM1 expression in human MDA-MB-231 cells at 40 uM after 48 hrs by Western blot analysis relative to control. The format is functional. The method in brief: (§1)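 MDA-MB-231 cells (RPMI, 10% FBS, 37 °C, 5% CO2) were treated in 6-well plates and lysed in RIPA buffer for 30 min after ice-cold PBS washes. Protein was quantified by Bradford and equal amounts run on 10% SDS-PAGE, then transferred to nitrocellulose and blocked in 10% milk/TBST for 45 min. Primary antibody was used at 1:1000 at 4 °C overnight, secondary for 45 min at RT, with chemiluminescent detection.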

For test [2], the target named is T1, Forkhead box protein M1 (Homo sapiens, UniProt Q08050).
T1 sequence (Q08050 whole entry): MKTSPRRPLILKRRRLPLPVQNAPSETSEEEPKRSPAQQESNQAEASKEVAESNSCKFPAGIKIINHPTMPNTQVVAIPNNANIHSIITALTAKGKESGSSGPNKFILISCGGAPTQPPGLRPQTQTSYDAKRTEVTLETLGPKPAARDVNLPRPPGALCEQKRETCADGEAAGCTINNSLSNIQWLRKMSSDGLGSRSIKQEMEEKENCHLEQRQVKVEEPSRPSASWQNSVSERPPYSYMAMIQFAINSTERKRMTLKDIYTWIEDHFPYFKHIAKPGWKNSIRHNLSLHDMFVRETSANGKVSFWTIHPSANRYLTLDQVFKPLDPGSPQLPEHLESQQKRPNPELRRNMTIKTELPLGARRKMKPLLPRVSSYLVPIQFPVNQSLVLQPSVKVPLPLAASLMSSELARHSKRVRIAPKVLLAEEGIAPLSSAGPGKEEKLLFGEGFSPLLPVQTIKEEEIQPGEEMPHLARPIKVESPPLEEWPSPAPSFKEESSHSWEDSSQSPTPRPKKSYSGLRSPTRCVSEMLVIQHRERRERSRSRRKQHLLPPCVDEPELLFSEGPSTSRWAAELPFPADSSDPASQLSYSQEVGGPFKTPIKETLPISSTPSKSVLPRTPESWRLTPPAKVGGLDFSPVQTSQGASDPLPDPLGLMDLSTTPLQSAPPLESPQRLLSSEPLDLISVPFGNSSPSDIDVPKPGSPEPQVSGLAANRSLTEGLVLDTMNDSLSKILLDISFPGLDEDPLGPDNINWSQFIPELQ
As to the kind of experiment: Binding affinity to recombinant FOXM1 DBD (unknown origin) expressed in Escherichia coli BL21 (DE3) assessed as disruption of FOXM1-DNA complex preincubated for 1.5 hrs followed by DNA addition measured after 20 mins by EMSA. (In general: In EMSA bound probe runs differently from free probe, usually more slowly.)

The test system of test [3] is MDA-MB-231. As to the kind of experiment: Downregulation of SP1 expression in human MDA-MB-231 cells at 80 uM after 24 hrs by Western blot analysis. In kind it is functional, cell-based. The essentials: as §1
On the technique in general: Immunoblotting shows a protein as a band on a membrane.

Test [4] has as its target T2, Forkhead box protein M1 (Homo sapiens) (UniProt Q08050).
T2 sequence (whole entry): T1 sequence (Q08050 whole entry)
As to the kind of experiment: Inhibition of FOXM1 transcriptional activity in human MDA-MB-231 cells at 40 uM after 12 hrs by luciferase reporter gene assay. The format is cell-based. The method in brief:
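MDA-MB-231 cells were transiently transfected with equal amounts of 6x-FOXM1 firefly luciferase reporter and empty pGL4.10 backbone. After 24 h, cells were drug-treated for 12 h, PBS-washed and lysed in reporter lysis buffer. Firefly luciferase activity was read on equal total protein per lysate, in triplicate, with significance by one-way ANOVA.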

In test [5] the test system is MDA-MB-231. In words: Effect on SP1 expression in human MDA-MB-231 cells at 80 uM after 24 hrs by Western blot analysis. In kind it is functional, cell-based. The method in brief: as §1

Consider `COc1ccc(/C=C2\SC(=O)NC2=O)cc1OCc1ccc(C(F)(F)F)cc1`, for which the inhibition (in general, the percentage by which the read-out fell short of the control) at 40 µM in test [1] amounted to 80%. Compound `Nc1c(C(=O)Nc2ccc(F)cc2)sc2nc(-c3cccs3)cc(C(F)(F)F)c12` showed an inhibition at 40 µM in test [1] of 80%. On the same count and under the same terms, then `COc1cc(/C=C2\SC(=O)NC2=O)ccc1OCc1ccc([N+](=O)[O-])cc1`, with 80%; and `COc1ccc(/C=C2\SC(=O)NC2=O)cc1OCc1ccc([N+](=O)[O-])cc1`, with over 90%. In turn, `Cc1c(C)c2c(c(C)c1O)CCC(C)(COc1ccc(CC3SC(=O)NC3=O)cc1)O2` (stereo unspecified) [TROGLITAZONE] yielded an inhibition at 40 µM in test [1] of 80%. Moreover, in test [2], the IC50 (usually the concentration needed to halve the response being measured) is 122 µM. Moreover, the Ki (as a rule, the equilibrium dissociation constant of an inhibitor or competing ligand from its target) in test [2] stood at 0.052 µM. In addition, the inhibition result in test [3] and in test [4] was “Active” in each case.

As for `O=C1NC(=O)/C(=C/c2ccc(OCc3ccc([N+](=O)[O-])cc3)c([N+](=O)[O-])c2)S1`, in test [1], testing at 40 µM gave an inhibition of 80%.

Turning to `O=C1NC(=O)/C(=C/c2ccc(OCc3ccc([N+](=O)[O-])cc3)cc2)S1`, testing at 40 µM in test [1] gave an inhibition of 80%.

Compound `COc1cc(/C=C2\SC(=O)NC2=O)ccc1OCc1ccc(C(F)(F)F)cc1` had an inhibition at 40 µM in test [1] of over 90%. Also, the outcome in test [5] was inactive.

`COC(=O)c1ccc(COc2ccc(/C=C3\SC(=O)NC3=O)cc2OC)cc1`: in test [1], the inhibition at 40 µM was 80%. The compound `COC(=O)c1ccc(COc2ccc(/C=C3\SC(=O)NC3=O)cc2[N+](=O)[O-])cc1` gave an inhibition at 40 µM in test [1] of 80%. Regarding `O=C1NC(=O)/C(=C/c2ccc(OCc3ccc(C(F)(F)F)cc3)cc2)S1`, in test [1], the inhibition at 40 µM was over 90%.
